Bioassay records from PubChem BioAssay.
This is a sample that favours compounds with a hit; in the whole collection about 2.4% have one here.
TMEM16A inh: blocks the mouse calcium-activated chloride channel TMEM16A | HEK293 TMEM16A/YFP iodide influx fluorescence, ionomycin | Q8BHY3 | hit rate 1.2% among 310,000 | normalized B-score (activity score, 25-100; higher = stronger inhibition) at 10 µM;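 active = ratio plate-corrected score three or more library SD toward inhibition, starting fluorescence score within five deviations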;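 also: score derived from kinetic fluorescence span divided by baseline fluorescence per well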
FID counter: fluorescent intercalator displacement, NS3 helicase counter-screen; DNA fluorescent intercalator displacement, fluorescence; inhibition, % at 7.9 µM; hit rate 0.17% among 290,000; AID 1845; in the data active = inhibition above about 37%;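 also: 0% = vehicle and 100% = reference compound; higher means more ethidium bromide displaced from hairpin DNA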
TMEM16A act: activators or potentiators of mouse TMEM16A chloride channel; hit rate 0.3% among 340,000; B-score at 10 µM; HEK293 TMEM16A/YFP-H148Q/I152L, iodide quench fluorescence; stronger effect = lower value;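 active = fluorescence-ratio B-score plate-corrected deviation score at least 3 library SD below zero, with starting fluorescence score within 5 deviations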;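 also: channel opened by trigger with iodide after compound preincubation; score built on the fluorescence ratio of max minus min over baseline; more negative score means more quench and so TMEM16A activation or potentiation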
UBC13 inh: inhibitors of human UBC13 polyubiquitin chain formation | hit rate 0.47% among 330,000 | TR-FRET | inhibition, % at 20 µM; in the data active = inhibition above about 45%, passing the limit was not always enough
Apaf1 inhib: human Apaf-1 inhibition. hit rate 0.71% among 330,000. reconstituted apoptosome caspase-3 activity, DEVD-Rh110 fluorescence. inhibition, % at 20 µM. AID 489030. O14727; active = inhibition of at least 40% at 20 µM;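 also: plate controls were DMSO wells for no effect and DEVD-CHO caspase inhibitor wells for full effect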
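Assay system – apoptosome proteins · Medium – Hepes buffer, pH 7.5 · Also added – cytochrome c with DEVD-Rh110 · Timing – 30 min compound preincubation, 50 min activation, room temperature · Detection – Rh110 fluorescence, excitation 480 nm, emission 540 nm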
TMEM16A reconf: reconfirmed blocker of mouse TMEM16A calcium-activated chloride channel; inhibition, % at 10 µM; hit rate 39% among 2,300; shares compounds with TMEM16A inh; HEK293 TMEM16A/YFP-H148Q, iodide quench fluorescence; ionomycin added to raise cell calcium; AID 652189;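 active = mean duplicate percent inhibition, scaled so buffer wells are 0 and the reference blocker 100, over three buffer SD above buffer mean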
HEK293 Ca mobil: calcium mobilization counter-screen hit for TMEM16A inhibitor series | calcium response (% of ionomycin), % at 10 µM | TMEM16A/YFP HEK293, Fluo4 calcium mobilization | AID 652231 | hit rate 2% among 2,300 | shares compounds with TMEM16A inh;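 active = duplicate-averaged calcium signal over 20% of the ionomycin maximum, relative to buffer baseline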;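 also: each well's signal is peak minus trough fluorescence divided by its pre-addition baseline; 0% = buffer wells and 100% = ionomycin wells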
YFP-HEK293 quench: parental YFP-HEK293 iodide quench counter-screen activity; shares compounds with TMEM16A inh; ionomycin; YFP ratio F(max-min)/F0 at 10 µM; 2,300 tested, under 10 active;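 active = yellow fluorescent protein signal ratio exceeding the buffer control mean by over 5 SD of those controls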;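 also: ratio is mean of duplicate wells from kinetic YFP trace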
ClC-1 rat inh: selectivity of TMEM16A inhibitors: inhibition of rat ClC-1 chloride channel; shares compounds with TMEM16A inh; CHO ClC-1-YFP, iodide influx fluorescence quench; iodide control reads 0, buffer control 100; ratio percent, % at 10 µM; 2,300 tested, under 10 active; AID 652236;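 active = duplicate-mean ratio percent above the mean of iodide-only control wells, which defines zero, plus 5 of their SD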;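 also: higher percent means stronger block of ClC-1 iodide influx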
An asterisk follows results filed as active; i = inactive; . = no result shown.

SMILES	TMEM16A inh	FID counter	TMEM16A act	UBC13 inh	Apaf1 inhib	TMEM16A reconf	HEK293 Ca mobil	YFP-HEK293 quench	ClC-1 rat inh
Cc1sc2ncnc(N3CCN(S(=O)(=O)c4ccc(Br)cc4)CC3)c2c1C	25*	-7.5	i	11.6	17.1	30.0%*	i	-0.99	-23.0
CCC(C)NC(=O)Nc1ccc(Br)cc1 (stereo not drawn)	i	0.6	i	0.2	4.9	.	.	.	.
Cc1nnc2ccc(N3CCCC3)nn12	25*	0.3	i	1.9	-4.9	i	i	-0.935	-19.0
CCC(C)Oc1nc(C)cc(C)c1S(=O)(=O)c1ccccc1C (stereo not drawn)	100*	-1.5	i	-10.1	20.5	i	i	-0.623	-13.0
CCOC(=O)c1ccc(Oc2cn[nH]c2-c2ccc(O)cc2O)cc1	25*	-6.4	i	22.0	-1.2	43.0%*	i	-1.02	-15.0
Cc1cc(C(=O)COc2cccc(-n3cnnn3)c2)c(C)n1-c1ccccc1	100*	-2.9	i	7.2	6.8	i	i	-0.952	-3.0
COc1cc(Cl)c(C)cc1NC(=O)CN(C)Cc1cccc(OC)c1OC	25*	1.1	i	2.0	22.0	19.5%*	i	-1.02	-3.5
Cc1ccccc1Nc1nc(NCc2ccco2)c2ccccc2n1	25*	26.9	i	25.9	8.1	32.0%*	i	-1.17	-7.0
CC(C)(C)C(=O)COC(=O)CCc1nc2ccccc2[nH]c1=O	25*	0.5	i	28.5	6.4	i	i	-0.83	-4.5
CSc1nc2ccc(NS(=O)(=O)c3ccc(Cl)s3)cc2s1	100*	1.8	i	-11.9	-2.7	32.5%*	i	-0.896	-17.0
CC(C)NC(=O)NC(=O)CN1c2cccc3cccc(c23)S1(=O)=O	i	-17.6	i	0.9	13.4	.	.	.	.
Cc1ccccc1C(=O)Oc1cccc(Nc2ncnc3ccccc23)c1	25*	-6.4	i	-9.6	21.9	29.5%*	i	-0.923	-13.5
CCOc1ccc2c(c1)C(=NNC(=O)c1ccccn1)c1cc(OCC)ccc1-2	.	.	i	.	.	.	.	.	.
Cc1noc(C)c1COC(=O)c1ccc(F)c(S(=O)(=O)N2CCCCC2)c1	i	-22.3	i	6.0	-3.9	.	.	.	.
O=C(CC(Cc1ccccc1)c1ccco1)NC1CCCCC1 (stereo not drawn)	i	-25.4	i	7.7	9.0	i	i	-1.2	0.5
COc1ccc(NS(=O)(=O)c2ccc3oc(SC)nc3c2)cc1	i	-20.1	i	1.8	5.7	.	.	.	.
COc1ccc(NC(=O)COC(=O)Cn2cnc3ccccc32)cc1	.	.	i	14.8	-7.4	.	.	.	.
COc1ccc(CN2[C@@H](CC(C)=O)c3cc(C(F)(F)F)ccc3S2(=O)=O)cc1	i	.	i	2.1	9.6	.	.	.	.
CCN1/C(=C/C=C/C=C/C=C/c2sc3ccccc3[n+]2CC)Sc2ccccc21	i	-16.9	i	25.2	2.2	45.0%*	i	-0.875	-17.5
COc1ccccc1C1CCN(Cc2cccc([N+](=O)[O-])c2)CC1	i	13.9	i	0.2	10.9	.	.	.	.
Cc1nc2c(-c3ccccc3)c(C)nn2c(SCC(N)=O)c1Cc1ccccc1	i	-6.5	i	2.3	13.6	.	.	.	.
COc1ccc(NS(=O)(=O)c2ccc(Cl)c(NC(=O)c3ccccc3F)c2)cc1	.	.	i	-14.6	17.8	.	.	.	.
COc1cccc(C(=O)NC(C)c2cccc3ccccc23)c1OC (stereo not drawn)	i	-29.6	i	3.3	7.0	.	.	.	.
CCCCN1CC(=O)N2[C@H](c3ccc(OC)cc3)[C@@H]3C(=O)N(CC)C(=O)[C@@H]3[C@]2(Cc2ccccc2)C1=O	i	-24.2	i	0.5	-12.5	.	.	.	.
CC1CCN(S(=O)(=O)c2cccc(C(N)=O)c2)CC1	i	-2.0	i	5.2	-2.3	.	.	.	.
SMILES	TMEM16A inh	FID counter	TMEM16A act	UBC13 inh	Apaf1 inhib	TMEM16A reconf	HEK293 Ca mobil	YFP-HEK293 quench	ClC-1 rat inh
COc1ccc(C(=O)C[n+]2cc(-c3ccc(OC)cc3)n3c2CCCC3)cc1	i	9.6	i	0.7	2.4	.	.	.	.
O=C(N[C@@H](Cc1c[nH]c2ccccc12)C(=O)O)c1ccccc1Cl	25*	-19.6	i	-2.3	-1.3	i	i	-1.16	5.0
Cc1nn(C(=O)c2ccc3c(c2)OCO3)c(N)c1-c1ccccc1	100*	-5.7	i	4.6	23.3	i	i	-1.01	-1.5
N#Cc1nc(N2CCCCC2)nc(N2CCOCC2)n1	i	3.7	i	8.9	-26.5	.	.	.	.
CSc1ccccc1-c1nnc(-c2ccc(C)cc2)o1	25*	-17.0	i	17.2	24.0	i	i	-1.2	3.0
CC1CN(S(=O)(=O)c2ccc(Cl)c(S(=O)(=O)N3CC(C)OC(C)C3)c2)CC(C)O1 (stereo not drawn)	100*	1.4	i	0.0	-0.5	i	i	-0.739	-1.0
COc1ccc(C2=NOC(C(=O)NC(C)C)C2)cc1 (stereo not drawn)	i	-2.7	i	-13.3	5.1	.	.	.	.
COc1ccc(OC)c(NC(=O)COc2coc(CN3CCc4ccccc43)cc2=O)c1	i	.	i	1.4	17.3	.	.	.	.
O=C(O)CCSc1nc(C(F)(F)F)cc(=O)n1-c1ccccc1	i	-0.7	i	3.2	-5.0	.	.	.	.
CSc1ccccc1NC(=O)Nc1ccccc1	100*	-2.7	i	5.1	-6.5	i	i	-0.982	-4.0
CCN(CC)c1nc(OCCNC(=O)Nc2ccccc2)nc(N(CC)CC)n1	100*	-25.5	i	6.2	-51.8	19.5%*	i	-1.02	-11.0
CN1C(=O)/C(=C/c2ccc(OC(=O)c3ccco3)cc2)SC1=S	i	-2.0	i	-14.1	2.0	i	i	-1.2	-21.5
CC(C)OC(=O)C1C2C=CC3(CN(C(C)c4ccc(Br)cc4)C(=O)C13)O2 (stereo not drawn)	25*	-19.0	i	3.5	-4.6	i	i	-1.16	-14.0
COc1ccccc1C1CCN(c2ccc(CO)cc2[N+](=O)[O-])CC1	25*	-12.4	i	-0.9	-1.6	i	i	-1.08	-16.5
COc1ccc(CCNc2nc(-c3sc(C)nc3C)cs2)cc1OC	100*	-21.4	i	-5.6	19.2	34.0%*	i	-0.926	-16.0
C=CCc1ccc(OCCOCCOc2ccccc2[N+](=O)[O-])c(OC)c1	100*	-18.5	i	2.5	16.6	i	i	-1.13	-11.0
